Data taken from ChEMBL document CHEMBL1142721, “Nanomolar inhibitors of CNS epinephrine biosynthesis: (R)-(+)-3-fluoromethyl-7-(N-substituted aminosulfonyl)-1,2,3,4-tetrahydroisoquinolines as potent and highly selective inhibitors of phenylethanolamine N-methyltransferase1” (J Med Chem, 2005).

biological target: T1, Alpha-2A adrenergic receptor (Rattus norvegicus, UniProt P22909); assay: In vitro binding affinity against rat Alpha-2 adrenergic receptor using [3H]clonidine
T1 sequence (P22909 whole entry): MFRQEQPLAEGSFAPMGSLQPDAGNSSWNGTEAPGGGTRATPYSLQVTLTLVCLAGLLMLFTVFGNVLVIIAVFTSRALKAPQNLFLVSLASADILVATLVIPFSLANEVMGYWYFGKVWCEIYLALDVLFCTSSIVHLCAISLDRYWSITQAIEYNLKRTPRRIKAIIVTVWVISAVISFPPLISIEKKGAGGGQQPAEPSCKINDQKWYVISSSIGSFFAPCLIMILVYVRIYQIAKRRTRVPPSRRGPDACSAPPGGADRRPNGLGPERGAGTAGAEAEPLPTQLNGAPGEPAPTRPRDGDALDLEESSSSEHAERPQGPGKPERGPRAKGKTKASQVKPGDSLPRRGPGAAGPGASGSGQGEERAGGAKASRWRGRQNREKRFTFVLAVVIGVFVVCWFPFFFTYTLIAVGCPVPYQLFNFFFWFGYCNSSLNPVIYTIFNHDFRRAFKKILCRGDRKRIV
In short: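 Rat cortex membranes (male Sprague-Dawley) washed by three 50 000 × g spins in ice-cold 50 mM Tris/HCl pH 7.7. Incubated with [3H]clonidine at 2.0 nM final, 25 °C, 30 min. Bound ligand recovered on GF/B filters and counted. Nonspecific binding set with 2 µM phentolamine. Quadruplicate, 5 concentrations over a 16-fold range. IC50 from log-probit analysis, converted by Ki = IC50/(1 + [clonidine]/KD).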

Ki	Structure (SMILES)
750 µM	COCCCNS(=O)(=O)c1ccc2c(c1)CNC(CF)C2 (racemic)
1000 µM	O=S(=O)(NCC(F)(F)F)c1ccc2c(c1)CN[C@@H](CF)C2
700 µM	NS(=O)(=O)c1ccc2c(c1)CN[C@@H](CF)C2
570 µM	CCCNS(=O)(=O)c1ccc2c(c1)CN[C@@H](CF)C2
680 µM	NS(=O)(=O)c1ccc2c(c1)CNC(CF)C2 (racemic)
550 µM	CCNS(=O)(=O)c1ccc2c(c1)CN[C@@H](CF)C2
1200 µM	O=S(=O)(NCC(F)(F)F)c1ccc2c(c1)CNC(CF)C2 (racemic)
610 µM	CCCNS(=O)(=O)c1ccc2c(c1)CNC(CF)C2 (racemic)
680 µM	COCCCNS(=O)(=O)c1ccc2c(c1)CN[C@@H](CF)C2
550 µM	CCNS(=O)(=O)c1ccc2c(c1)CNC(CF)C2 (racemic)

Further lines, the compound ahead of its results:

Structure (SMILES)	Ki
O=S(=O)(c1ccc2c(c1)CNC(CF)C2)N1CCSCC1 (racemic)	190 µM
O=S(=O)(Nc1ccc(Cl)cc1)c1ccc2c(c1)CN[C@@H](CF)C2	140 µM
O=S(=O)(NCCC(F)(F)F)c1ccc2c(c1)CNC(CF)C2 (configuration not stated)	660 µM
O=S(=O)(NCCC(F)(F)F)c1ccc2c(c1)CN[C@@H](CF)C2	670 µM
O=S(=O)(Nc1ccc(Cl)cc1)c1ccc2c(c1)CNC(CF)C2 (racemic)	140 µM
O=S(=O)(Nc1ccc(Cl)cc1)c1ccc2c(c1)CN[C@H](CF)C2	150 µM
O=S(=O)(c1ccc2c(c1)CN[C@@H](CF)C2)N1CCSCC1	200 µM
